Shown are actives, neighbours in structure and some others; about 5.9% of the full set was active somewhere.
Pyk2 oligo antag: Pyk2 (human) oligomerization antagonism | Q14289 | Q293 cells, Pyk2 FERM NanoBiT luminescence; hits give low values | z-score (the deposit names both 25 µM and 10 µM) | hit rate 0.83% among 99,000;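 active means Z-score of -3 or lower, scaled per plate to the spread of control and sample wells; inactive means z-score above -3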;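 further: negative z-score means lost luminescence so less FERM oligomerization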
Target sequence (Q14289 whole entry, looked up): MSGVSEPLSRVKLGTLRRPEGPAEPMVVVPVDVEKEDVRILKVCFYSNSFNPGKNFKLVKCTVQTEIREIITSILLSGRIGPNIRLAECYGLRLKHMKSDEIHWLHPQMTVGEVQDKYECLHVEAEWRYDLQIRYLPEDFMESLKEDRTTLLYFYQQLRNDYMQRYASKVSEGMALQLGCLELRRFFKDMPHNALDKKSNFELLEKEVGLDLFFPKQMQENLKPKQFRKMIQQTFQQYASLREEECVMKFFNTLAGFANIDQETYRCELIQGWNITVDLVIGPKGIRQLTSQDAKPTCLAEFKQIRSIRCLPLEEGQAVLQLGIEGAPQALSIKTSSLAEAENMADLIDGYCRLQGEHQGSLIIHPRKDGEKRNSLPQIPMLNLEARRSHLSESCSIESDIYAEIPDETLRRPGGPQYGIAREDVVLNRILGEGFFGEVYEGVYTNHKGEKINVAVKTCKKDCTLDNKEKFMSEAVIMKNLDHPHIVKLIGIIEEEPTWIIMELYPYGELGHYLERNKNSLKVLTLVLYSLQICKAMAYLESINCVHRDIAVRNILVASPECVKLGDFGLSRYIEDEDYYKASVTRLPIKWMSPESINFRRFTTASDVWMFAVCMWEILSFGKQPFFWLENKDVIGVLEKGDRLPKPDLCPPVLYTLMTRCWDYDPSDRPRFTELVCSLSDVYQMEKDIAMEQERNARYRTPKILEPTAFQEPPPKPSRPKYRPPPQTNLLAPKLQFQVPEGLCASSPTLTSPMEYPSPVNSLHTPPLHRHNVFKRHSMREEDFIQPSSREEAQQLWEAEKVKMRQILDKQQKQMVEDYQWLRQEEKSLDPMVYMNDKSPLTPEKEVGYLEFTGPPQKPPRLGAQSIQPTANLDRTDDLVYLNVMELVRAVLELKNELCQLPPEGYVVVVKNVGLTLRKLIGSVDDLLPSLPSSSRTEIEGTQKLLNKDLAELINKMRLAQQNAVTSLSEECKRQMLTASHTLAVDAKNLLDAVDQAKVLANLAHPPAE
Cav32 inh: blocks human Cav3.2 T-type calcium channel. O95180. Cav3.2-expressing cells, Fluo-4 calcium fluorescence FDSS; hits give low values. B-score at 10 µM. hit rate 4% among 100,000. AID 449739;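 active means single-dose well whose peak fluorescence ratio is a statistical outlier from its plate by either plate-standardised score or position-corrected B-score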
hDAT+cocaine: changed human dopamine transporter uptake under cocaine IC80; hit rate 1.3% among 110,000; Q01959; LLC-PK1 hDAT cells, [14C]-dopamine uptake with cocaine IC80; actives deviate in either direction; AID 449768; B-score at 10 µM;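 active means Z score or B-score, a plate-position-corrected score, falls beyond the plate's 99.7% confidence bounds, in either direction; inactive means both scores lie inside the 99.7% bounds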;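 further: scored against the spread of the other compound wells on the same plate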
HIV Rev-RRE inh: disrupts HIV-1 Rev binding to RRE RNA; hit rate 0.79% among 97,000; Rev peptide-RRE RNA binding, FRET; inhibition, % at 8 µM; AID 704; P05866;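 active means inhibition above the screen-wide mean plus 3 SD, cut at about 35% in these data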;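 further: 0% = median DMSO wells and 100% = median Neomycin B control wells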
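Test system – labelled RRE RNA duplex and labelled Rev peptide · Reagent – labelled Rev peptide · Doses – one concentration, 8 µM nominal · Incubation – 5 + 15 min at 25 °C · Signal – FRET fluorescence readout · Read-out basis – % inhibition of FRET ratio versus controls · Control set – DMSO wells as 0% and neomycin B wells as 100% inhibition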
Phagocytosis inh: blocks phagocytosis by macrophages. J774A.1 macrophage IgG-bead phagocytosis, imaging. inhibition, % at 5 µM. hit rate 0.07% among 110,000;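 active means inhibition above the mean of the plate negative controls plus 5 SD, cut at about 13% in these data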;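 further: phagocytic index as fraction of beads internalized from green versus red external bead signal; plate controls were DMSO negative control for no effect and cytochalasin-D positive control for full effect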
Measles CPE: protection of cells from measles virus; Measles virus-infected cells, CPE protection, absorbance; protection (pct of control), % at 4 µM; hit rate 1.5% among 140,000; AID 841; in the data active means protection mostly above about 24%, no sharp cut-off; inactive means mostly below about 26%
Starred values were filed as active, the others as inactive; . = no result given.

SMILES | Pyk2 oligo antag | Cav32 inh | hDAT+cocaine | HIV Rev-RRE inh | Phagocytosis inh | Measles CPE
c1ccc(COc2ccc(OCCCn3cncn3)cc2)cc1 | 0.58 | -0.047 | 0.87 | 6 | 6 | 30*
CC/C(=N\NC(=O)C(N)=O)c1ccccc1O | . | . | . | . | 0 | 20
CCOc1ccccc1C1CC(c2ccc(Br)cc2)Nc2nc(N)nn21 (stereo not given) | . | -4.6 | 0.4 | 4 | 0 | 20
Cn1c(C(=O)N2COCC2(C)C)cc2c(=O)n3ccccc3nc21 | 1.1 | . | . | 0 | . | 22*
CC1(C)CC(=O)c2cc(C(=O)NCc3ccco3)c(=O)n(-c3ccccc3)c2C1 | -0.09 | 4.1* | 0.77 | 2 | 1 | 19
CC(=O)Nc1ccc(-c2csc(NC(=O)C3CCN(S(=O)(=O)c4cccs4)CC3)n2)cc1 | . | . | . | . | 3 | 68*
CCOc1ccc(OCC)c(NC(=O)Nc2ccc3c(c2)N(C)C(=O)CS3)c1 | . | 0.52 | 1.9* | 6 | 0 | 0
COc1cc(O)c(C(CCN2CCCC(C)C2)c2ccc(N(C)C)cc2)c(OC)c1 (stereo not given) | . | 0.65 | 2.2* | . | . | .
COc1ccc(CNC(=O)c2nnn(Cc3ccc(OC)cc3)c2N)cc1 | . | -5.2* | -0.035 | 2 | . | 6
Cn1cnc([N+](=O)[O-])c1Oc1ccc2ccccc2c1 | . | . | . | . | . | 7
CC1CCCCC12NC(=O)N(CC(=O)NC(=O)Nc1ccc3c(c1)OCCO3)C2=O (stereo not given) | -3.6* | 0.26 | -0.15 | -2 | -3 | 20
O=C1CCCC2=C1C(c1ccc(Cl)cc1)C1C(=O)c3ccccc3C1=N2 (stereo not given) | -2.9 | -4 | 2.6* | 3 | . | 5
Cc1cc(C(=O)CN2C(=O)c3ccccc3C2=O)c(C)n1Cc1cccs1 | 0.08 | 1 | 0.009 | 7 | . | 17
Cc1ccc(Oc2ccccc2/C=C2\SC(=O)N(C)C2=O)cc1 | 0 | -1.9 | -0.059 | 17 | . | 21
CCCNC(=O)c1cccc(Cn2nc(C)c(Br)c2C)c1 | 1.5 | -0.14 | 0.57 | 6 | -2 | 6
CCCn1c(=S)[nH]c2cc(C(=O)NCC3CCCO3)ccc2c1=O (stereo not given) | . | 0.51 | -0.6 | . | . | 9
COc1ccc(OCCC(=O)NC2=NCCS2)cc1 | 0.53 | 0.17 | 1.5 | 8 | 3 | 1
Cc1cc(Nc2ccccc2)n(-c2cccc(Cl)c2)n1 | -1.9 | -2.7 | 0.059 | 10 | . | 14
Cc1cccc(OC(=O)n2c(=S)oc3cc(Cl)ccc32)c1 | . | . | . | . | -6 | 9
Cc1nn(-c2cccc(C(F)(F)F)c2)c(Cl)c1/C=N/n1cnnc1 | -0.05 | -0.92 | 0.96 | 36* | -2 | 5
O=C1CN(C(=O)COC(=O)CCSc2ccccc2Cl)c2ccccc2N1 | 1.3 | 0.78 | -0.97 | 5 | 0 | 27*
Cc1cc(-c2cc(-c3ccccc3)on2)nc(NCC2CC2)n1 | . | 2.2 | -0.032 | . | . | .
CCc1c(C)nc(Nc2nc(C)c3ccc(OC)cc3n2)[nH]c1=O | -0.46 | 1.1 | 1.7 | 1 | 0 | 19
CCCCC(=O)Nc1ccc(C(=O)OC2CCCCC2)cc1 | -2.3 | -4* | -0.0099 | 8 | . | 6
O=c1cc(-c2ccccc2)c2ccc(O)c(CN3CCCCC3)c2o1 | 0 | . | 0.59 | 10 | -3 | 3
SMILES | Pyk2 oligo antag | Cav32 inh | hDAT+cocaine | HIV Rev-RRE inh | Phagocytosis inh | Measles CPE
COCCn1c(=NC(=O)CSC(C)=O)sc2cc(F)ccc21 | 1 | -8.7* | -0.1 | 10 | -1 | 18
O=C(Nc1nc2c(s1)CCCC2)c1nn(Cc2ccccc2)c(=O)c2ccccc12 | . | . | . | . | 1 | 2
CCn1cc(C(=O)N2CCN(c3ccccn3)CC2)c2cc(OC)c(OC)cc2c1=O | 0.01 | . | -8.7* | . | 0 | 3
O=C(CCc1nc(-c2ccccc2)c(-c2ccccc2)o1)OCc1ccc(Cl)cc1 | 0.27 | -4.3* | 0.36 | 15 | . | 2
COc1cc(OC)cc(-c2nnc(SCC(=O)N3CCCc4ccccc43)o2)c1 | -1.6 | -4.3* | 1.9 | 9 | -1 | 35*
COc1ccc(-c2cc(-c3cc(OC)ccc3O)[nH]n2)cc1 | -2.1 | -4.5* | -0.045 | 11 | 1 | 18
C/C=C/C(=O)Nc1cccc(C2=NOC3(C2)C[C@@H](C(N)=O)N(C(=O)C(c2ccccc2)c2ccccc2)C3)c1 (stereo not given in full) | . | 0.031 | 0.83 | . | . | .
CCOC(=O)N1C2C=C(C)[C@@H]2[C@@H]2CC(=O)N21 (stereo not given in full) | . | . | . | . | 1 | 2
COc1ccc(NC(=O)CSc2nnc(C3CC3)n2N)cc1 | 2.4 | 0.84 | 1.1 | 8 | . | 13
O=C(c1ccc2c(=O)n3c(nc2c1)CCCCC3)N1CCN(C(c2ccccc2)c2ccccc2)CC1 | -1.7 | -4.8* | -4.1* | -9 | 0 | 42*
Cc1ccc2c(CN3CCN(CCO)CC3)cc(=O)oc2c1C | -3.5* | 0.33 | 0.89 | -2 | -1 | 6
COc1cccc(OC)c1OCCCc1c(C)n[nH]c1C | 0.24 | 0.24 | 0.98 | -1 | -2 | 4
CCCCn1nnnc1SCC(=O)Nc1ccc(N(C)C)cc1 | -0.08 | 2.2 | -0.87 | -4 | -1 | 9
Cc1ccnc2nc(C(=O)OCC(=O)NCCc3ccccc3)nn12 | . | . | . | . | 3 | 3
C=C1CCC(C)C(C)(CCC2=CCOC2=O)C/C=C\C=C/1C(=O)O (stereo not given) | . | -3.9* | 0.95 | . | . | .
CCOc1cc2nc(-c3ccc(OC)c(OC)c3)nc(N3CCOCC3)c2cc1OC | . | -6* | 0.88 | 4 | 4 | 33
CCCCCn1c(SCc2ccncc2)nc2cc(C(=O)NCc3ccco3)ccc2c1=O | 0.1 | -4.2* | 2.6 | -3 | . | 4
C=CCNC(=O)COc1cc(C)ccc1C | . | . | . | . | -5 | 10
COc1ccccc1-c1nnc2sc(COc3ccc(Cl)cc3)nn12 | -0.56 | -2.8* | -0.084 | 12 | 0 | 5
O=S(=O)(NCCOc1ccc(F)cc1)c1ccc2c(c1)OCCO2 | -1 | -0.68 | -0.47 | 2 | 0 | 2
CC(n1cnnn1)C12CC3CC(CC(C3)C1)C2 (stereo not given) | -0.03 | -0.58 | -0.25 | 5 | 2 | 20
CC(C)C(=O)Nc1cc(S(=O)(=O)Nc2ccc(Cl)cc2)ccc1Cl | . | . | . | . | -5 | 45*

Compound activity (PubChem BioAssay)
